Results on 22 compounds are retold here after ChEMBL document CHEMBL1138715, “Isoxazole-3-hydroxamic acid derivatives as peptide deformylase inhibitors and potential antibacterial agents” (Bioorg Med Chem Lett, 2004).

What all share (type): functional
The test system of experiment [1] is Staphylococcus aureus. The experiment in a line: In vitro inhibitory activity against Staphylococcus aureus. A digest of the protocol:
(§1)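 Enzyme inhibition of peptide deformylase (PDF) from E. coli or S. aureus, in vitro. IC50 reported in µM as the mean of three experiments.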

Experiment [2] has as its system Escherichia coli. The experiment in a line: In vitro antibacterial activity against Escherichia coli mutant strain EC-AH547. In short, it runs like this:
(§2)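 MICs in µg/mL, determined by dilution susceptibility testing in liquid culture under NCCLS standard conditions for aerobically growing bacteria. Strains: EC-AH547, a tolC E. coli mutant with reduced efflux-pump activity; SA-101, a multiresistant S. aureus; SA-ATCC-25923, wild-type S. aureus.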

Experiment [3] relates to Escherichia coli. Kind of experiment: In vitro antibacterial activity against Escherichia coli wild type EC-ATCC-25922. In short, it runs like this: (§3)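 MIC, the lowest inhibiting concentration in µg/mL, determined in liquid culture by NCCLS standard dilution susceptibility conditions for aerobically growing bacteria. EC-ATCC-25922 is wild-type E. coli; EC-DC2 is a hyperpermeable E. coli strain.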

Experiment [4] relates to Escherichia coli. The experiment in a line: In vitro antibacterial activity against Escherichia coli hyperpermeable strain EC-DC2. In short, it runs like this:
as §3

Experiment [5] deals with Staphylococcus aureus. Kind of experiment: In vitro antibacterial activity against Staphylococcus aureus wild type SA-ATCC-25923. A digest of the protocol:
as §2

The subject of experiment [6] is Staphylococcus aureus. Kind of experiment: In vitro antibacterial activity against Staphylococcus aureus multi-resistant strain SA-101. In short, it runs like this:
as §2

The test system of experiment [7] is Escherichia coli. The experiment in a line: In vitro inhibitory activity against Escherichia coli. A digest of the protocol: as §1

≈ marks a conversion by molar mass, not a printed value.

In the experiment on Staphylococcus aureus [1], `CC(C)c1ccccc1S(=O)(=O)Cc1cc(C(=O)NO)no1` yielded an IC50 of 3.4 µM.

Take `COc1cccc(SCc2cc(C(=O)NO)no2)c1`: the MIC in the experiment on Escherichia coli [2] was 128 µg/mL (≈ 457 µM); in the experiment on Escherichia coli [3], > 128 µg/mL; against Escherichia coli [4], 128 µg/mL (≈ 457 µM); in the experiment with Staphylococcus aureus [5], > 128 µg/mL. In the experiment with Staphylococcus aureus [1], this compound had an IC50 of 2.2 µM.

Turning to `O=C(NO)c1cc(CSc2ccc(Cl)c(Cl)c2)on1`, the minimum inhibitory concentration (MIC) with Escherichia coli [2] was 16 µg/mL (≈ 50.1 µM); against Escherichia coli [3], > 128 µg/mL; against Escherichia coli [4] it was 32 µg/mL (≈ 100 µM); in the experiment with Staphylococcus aureus [5], 128 µg/mL (≈ 401 µM); with Staphylococcus aureus [6], 128 µg/mL (≈ 401 µM). Also, the IC50 in the experiment on Staphylococcus aureus [1] is 2 µM.

`CC(=O)Nc1ccc(SCc2cc(C(=O)NO)no2)cc1` came in with an IC50 with Staphylococcus aureus [1] of 42 µM.

In the case of `O=C(NO)c1cc(CSc2ccccc2Br)on1`, the IC50 in the experiment with Staphylococcus aureus [1] came to 4.9 µM.

With `COc1ccc(SCc2cc(C(=O)NO)no2)cc1`, in the experiment with Staphylococcus aureus [1], the concentration for half-maximal inhibition (IC50) came to 24 µM. Compared with the last compound, the IC50 is about 4.9-fold higher.

Take `O=C(NO)c1cc(CS(=O)(=O)c2cccc(Cl)c2)on1`: the IC50 in the experiment with Staphylococcus aureus [1] turned out to be 1.7 µM.

`O=C(NO)c1cc(CSc2cccc(Br)c2)on1`: in the experiment on Staphylococcus aureus [1], the IC50 is 2 µM.

As to `O=C(NO)c1cc(CSCc2cccc(C(F)(F)F)c2)on1`, inhibition in the experiment on Staphylococcus aureus [1] was half-maximal at 2.2 µM (IC50).

In the experiment on Staphylococcus aureus [1], `O=C(NO)c1cc(CSc2ccc(C(F)(F)F)cc2)on1` yielded an IC50 of 8.7 µM.

With `Cc1cc(C)c(SCc2cc(C(=O)NO)no2)c(C)c1`, in the experiment on Staphylococcus aureus [1], the IC50 is 37.7 µM.

Turning to `Cc1ccc([S+]([O-])Cc2cc(C(=O)NO)no2)cc1` (stereo not given), the IC50 in the experiment with Staphylococcus aureus [1] came to 0.9 µM. This IC50 lies about 42-fold lower than the previous one.

In the experiment on Staphylococcus aureus [1], `O=C(NO)c1cc(CSc2ccccc2Cl)on1` had an IC50 of 3.8 µM.

As to `O=C(NO)c1cc(CSc2ccc(F)cc2)on1`, in the experiment with Staphylococcus aureus [1], 1.5 µM corresponded to half-maximal inhibition (IC50).

For `O=C(NO)c1cc(CSc2ccc(Cl)cc2)on1`, the MIC was 64 µg/mL (≈ 225 µM) in the experiment on Escherichia coli [2], 128 µg/mL (≈ 450 µM) with Escherichia coli [3], 32 µg/mL (≈ 112 µM) against Escherichia coli [4] and > 128 µg/mL in the experiment with Staphylococcus aureus [5]. The compound also returned an IC50 in the experiment on Staphylococcus aureus [1] of 1.3 µM.

In the experiment on Staphylococcus aureus [1], `Cc1ccc(SCc2cc(C(=O)NO)no2)cc1` had an IC50 of 4 µM.

For the compound `Cc1ccc(S(=O)(=O)Cc2cc(C(=O)NO)no2)cc1`, the IC50 with Escherichia coli [7] came to 11.5 µM; in the experiment with Staphylococcus aureus [1], 1.4 µM.

The compound `O=C(NO)c1cc(CS(=O)(=O)c2ccc(Cl)cc2)on1` yielded an IC50 in the experiment on Staphylococcus aureus [1] of 0.8 µM.

On to `O=C(NO)c1cc(CSc2cccc(Cl)c2)on1`, for which the MIC in the experiment with Escherichia coli [2] is 64 µg/mL (≈ 225 µM); against Escherichia coli [3] it was > 128 µg/mL; against Escherichia coli [4], 32 µg/mL (≈ 112 µM); in the experiment with Staphylococcus aureus [5], > 128 µg/mL. Moreover, the IC50 in the experiment with Staphylococcus aureus [1] stood at 2.3 µM.

As for `COc1cccc(S(=O)(=O)Cc2cc(C(=O)NO)no2)c1`, half-maximal inhibition in the experiment on Staphylococcus aureus [1] (IC50) required 6.5 µM. In other words, the single-digit micromolar range.

Take `CC(C)c1ccccc1SCc1cc(C(=O)NO)no1`: inhibition in the experiment with Staphylococcus aureus [1] was half-maximal at 7.6 µM (IC50).

With `O=C(NO)c1cc(CSc2ccccc2C(F)(F)F)on1`, in the experiment with Staphylococcus aureus [1], the IC50 was 9.3 µM.
